The results in this text go back to ChEMBL document CHEMBL4177578, “Synthesis, pharmacological activities and molecular docking studies of pyrazolyltriazoles as anti-bacterial and anti-inflammatory agents” (Bioorg Med Chem, 2017).

Format in all cases: functional
The nature of assay [1]: Anti-inflammatory activity using bovine serum albumin and egg albumin proteins incubated at 37 degC for 20 mins and then heated to 95 degC for 20 mins by UV-visible Spectrophotometry based protein denaturation method. The procedure, abridged:
(§1)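 Albumin (bovine serum or egg) at 1% in 50 mM sodium phosphate buffer pH 6.4. Mixture is 0.1 ml test sample (1 mg/ml) plus 0.2 ml albumin, made to 5 ml with buffer. Held 37 °C for 20 min, then 95 °C for 20 min. Cooled to room temperature, turbidity read at 660 nm. % inhibition = (Abs control − Abs sample)/Abs control × 100. Triplicate, averaged.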

Assay [2] can be described thus: Anti-inflammatory activity at 50 ug/ml using bovine serum albumin and egg albumin proteins incubated at 37 degC for 20 mins and then heated to 95 degC for 20 mins by UV-visible Spectrophotometry based protein denaturation method. The essentials: as §1
A short description of assay [3]: Anti-inflammatory activity at 100 ug/ml using bovine serum albumin and egg albumin proteins incubated at 37 degC for 20 mins and then heated to 95 degC for 20 mins by UV-visible Spectrophotometry based protein denaturation method. The procedure, abridged: as §1
Assay [4] has as its system Micrococcus luteus. Kind of assay: Antimicrobial activity against Micrococcus luteus incubated for 12 to 16 hrs by tube dilution method. The procedure, abridged: (§2)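 Tube dilution, serial from 500 to 1.9 µg/mL, plus drug-free control tube. Each tube inoculated with 1 mL culture at OD 0.2, incubated 37 °C for 12–16 h. MIC is the lowest concentration with no growth by turbidity. MBC is found by plating each tube on nutrient agar: the lowest concentration at which all cells are killed.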

Assay [5] deals with Micrococcus luteus. Kind of assay: Antimicrobial activity against Micrococcus luteus incubated for 12 to 16 hrs followed by plating in nutrient agar by tube dilution method. The procedure, abridged: as §2
Assay [6] has as its system Salmonella paratyphi. Kind of assay: Antimicrobial activity against Salmonella paratyphi at 1 mg/ml incubated for 20 to 30 mins followed by incubation for 24 hrs at 37 degC by agar plate method. To be noted: Salmonella enterica subsp. enterica serovar Paratyphi A. The essentials:
(§3)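 Agar well diffusion on nutrient agar. Plates swabbed with 60 µL inoculum, 8 mm wells loaded with 100 µL sample at 1.0 mg/mL, streptomycin standard and control in separate wells. Plates held 20–30 min at 4 °C for diffusion, then 24 h at 37 °C. Zone diameter read in mm; triplicate.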

The subject of assay [7] is Salmonella paratyphi. Kind of assay: Antimicrobial activity against Salmonella paratyphi incubated for 12 to 16 hrs by tube dilution method. To be noted: Salmonella enterica subsp. enterica serovar Paratyphi A. The procedure, abridged:
(§4)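 Broth tube dilution, two-fold serial dilutions from 500 to 1.9 µg/mL plus a drug-free control tube. Each tube inoculated with 1 mL culture at OD 0.2 (~McFarland standard), 37 °C for 12-16 h. Turbidity compared with the control tube. MIC is the lowest concentration giving complete growth inhibition.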

In assay [8] the test system is Salmonella paratyphi. Kind of assay: Antimicrobial activity against Salmonella paratyphi incubated for 12 to 16 hrs followed by plating in nutrient agar by tube dilution method. Particulars: Salmonella enterica subsp. enterica serovar Paratyphi A. The essentials:
(§5)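 After 12-16 h at 37 °C in tube dilution (500 to 1.9 µg/mL; 1 mL inoculum at OD 0.2), the culture from each tube was plated on nutrient agar. MBC is the concentration at which cells are completely killed.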

For assay [9], the system named is Micrococcus luteus. Kind of assay: Antimicrobial activity against Micrococcus luteus at 1 mg/ml incubated for 20 to 30 mins followed by incubation for 24 hrs at 37 degC by agar plate method. The procedure, abridged:
(§6)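 Agar well diffusion on nutrient agar. Plates swabbed with 60 µL inoculum; 8 mm wells loaded with 100 µL of compound at 1.0 mg/mL. Held 20–30 min at 4 °C for diffusion, then 24 h at 37 °C. Inhibition zone diameter read in mm. Triplicate.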

In assay [10] the test system is Salmonella typhi. Description: Antimicrobial activity against Salmonella typhi incubated for 12 to 16 hrs followed by plating in nutrient agar by tube dilution method. Particulars: Salmonella enterica subsp. enterica serovar Typhi. The essentials:
as §5

Assay [11] has as its system Staphylococcus aureus. Description: Antimicrobial activity against Staphylococcus aureus at 1 mg/ml incubated for 20 to 30 mins followed by incubation for 24 hrs at 37 degC by agar plate method. The procedure, abridged:
as §6

The test system of assay [12] is Salmonella typhi. Description: Antimicrobial activity against Salmonella typhi at 1 mg/ml incubated for 20 to 30 mins followed by incubation for 24 hrs at 37 degC by agar plate method. Particulars: Salmonella enterica subsp. enterica serovar Typhi. The essentials: as §3
Assay [13] concerns Salmonella typhi. Description: Antimicrobial activity against Salmonella typhi incubated for 12 to 16 hrs by tube dilution method. To be noted: Salmonella enterica subsp. enterica serovar Typhi. The essentials: as §4

Activity calls are given as the source filed them. The calls are words filed in the database; no cut-off is given here.

Consider `CN(C)c1ccc(-c2cn(Cc3cn(-c4ccccc4)nc3-c3ccccc3)nn2)cc1`, for which the IC50 result in assay [1] is recorded as “Not Active”. In addition, the inhibition entry in assay [2] and in [3] was “inactive” in each case. The MIC entry in [4], in [7] and in [13] was “inactive” throughout. The MBC entry in [5], in [8] and in assay [10] was “inactive” throughout. Besides, the “diameter of the inhibition zone (DIZ)” value in [6], in assay [9], in assay [11] and in [12] was “inactive” throughout.
With `COC(=O)c1nnn(Cc2cn(-c3ccccc3)nc2-c2ccc(OC)cc2)c1C(=O)OC`, in assay [1], the IC50 entry was “Not Active”. Besides, the inhibition result in assay [2] and in assay [3] was “inactive” in each case. In addition, the MIC result in [4], in [7] and in assay [13] was “inactive” throughout. In addition, the MBC entry in assay [5], in [8] and in assay [10] was “inactive” each time. The “diameter of the inhibition zone (DIZ)” value in [6], in assay [9], in [11] and in assay [12] was “inactive” in each case.
For `Cc1ccc(-n2cc(CN=[N+]=[N-])c(-c3ccccc3)n2)cc1C`, the IC50 result in assay [1] is on record as “Not Active”. In addition, the inhibition result in assay [2] and in [3] was “inactive” each time. Moreover, the MIC entry in [4], in assay [7] and in assay [13] was “inactive” throughout. Also, the MBC result in [5], in assay [8] and in assay [10] was “inactive” each time. Besides, the “diameter of the inhibition zone (DIZ)” value in [6], in [9], in assay [11] and in [12] was “inactive” throughout.
Take `c1ccc(-c2cn(Cc3cn(-c4ccccc4)nc3-c3ccccc3)nn2)cc1`: in assay [1], the IC50 entry is given as “Not Active”. In addition, the inhibition result in assay [2] and in assay [3] was “inactive” each time. In addition, the MIC result in assay [4], in assay [7] and in assay [13] was “inactive” in each case. The MBC result in [5], in assay [8] and in assay [10] was “inactive” each time. The “diameter of the inhibition zone (DIZ)” value in assay [6], in [9], in assay [11] and in assay [12] was “inactive” each time.
Take `[N-]=[N+]=NCc1cn(-c2ccc(Cl)cc2)nc1-c1ccccc1`: the IC50 result in assay [1] is reported as “Not Active”. Besides, the inhibition result in [2] and in assay [3] was “inactive” in each case. In addition, the MIC entry in [4], in [7] and in assay [13] was “inactive” each time. Further, the MBC result in [5], in [8] and in [10] was “inactive” each time. The “diameter of the inhibition zone (DIZ)” value in assay [6], in assay [9], in [11] and in [12] was “inactive” in each case.
With `CCOC(=O)c1nnn(Cc2cn(-c3ccc(C)cc3)nc2-c2ccccc2)c1C(=O)OCC`, the IC50 result in assay [1] is “Not Active”. For the same compound, the inhibition result in [2] and in [3] was “inactive” throughout. In addition, the MIC result in [4], in assay [7] and in assay [13] was “inactive” each time. Further, the MBC result in assay [5], in assay [8] and in assay [10] was “inactive” in each case. The “diameter of the inhibition zone (DIZ)” value in assay [6], in [9], in assay [11] and in [12] was “inactive” each time.
Regarding `COC(=O)c1nnn(Cc2cn(-c3ccccc3)nc2-c2ccc(C)cc2)c1C(=O)OC`, in assay [1], the IC50 result is reported as “Not Active”. The inhibition entry in [2] and in [3] was “inactive” in each case. For the same compound, the MIC entry in assay [4], in assay [7] and in assay [13] was “inactive” in each case. Further, the MBC entry in [5], in [8] and in assay [10] was “inactive” each time. Further, the “diameter of the inhibition zone (DIZ)” value in assay [6], in assay [9], in assay [11] and in assay [12] was “inactive” in each case.
For the compound `[N-]=[N+]=NCc1cn(-c2ccccc2)nc1-c1ccccc1`, the IC50 entry in assay [1] was “Not Active”. Besides, the inhibition entry in assay [2] and in assay [3] was “inactive” in each case. For the same compound, the MIC entry in assay [4], in assay [7] and in assay [13] was “inactive” in each case. The MBC result in [5], in assay [8] and in [10] was “inactive” throughout. In addition, the “diameter of the inhibition zone (DIZ)” value in [6], in assay [9], in assay [11] and in assay [12] was “inactive” throughout.
For the compound `Nc1ccc(-c2cn(Cc3cn(-c4ccccc4)nc3-c3ccccc3)nn2)cc1`, in assay [1], the IC50 result is listed as “Not Active”. In addition, the inhibition entry in [2] and in [3] was “inactive” in each case. Besides, the MIC result in assay [4], in [7] and in [13] was “inactive” each time. Also, the MBC result in assay [5], in assay [8] and in [10] was “inactive” each time. The “diameter of the inhibition zone (DIZ)” value in [6], in assay [9], in [11] and in [12] was “inactive” in each case.
For `Cc1ccc(-c2nn(-c3ccccc3)cc2Cn2cc(-c3ccccc3)nn2)cc1`, the IC50 entry in [1] was “Not Active”. Further, the inhibition entry in [2] and in assay [3] was “inactive” in each case. The MIC result in assay [4], in assay [7] and in [13] was “inactive” in each case. Moreover, the MBC entry in assay [5], in [8] and in [10] was “inactive” each time. The “diameter of the inhibition zone (DIZ)” value in assay [6], in assay [9], in assay [11] and in assay [12] was “inactive” in each case.
